Data from ChEMBL document CHEMBL1123789, “Synthesis of beta-carboline-benzodiazepine hybrid molecules: use of the known structural requirements for benzodiazepine and beta-carboline binding in designing a novel, high-affinity ligand for the benzodiazepine receptor” (J Med Chem, 1987).

Legend:
[1] = target: GABA-A receptor; anion channel; assay: Displacement of [3H]flunitrazepam from GABA-A benzodiazepine receptor of rat cerebral cortex membrane; format: tissue-based
Outline: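 Rat cerebral cortex homogenised in ice-cold 50 mM Tris-HCl pH 7.4, washed by centrifugation, frozen at -20 °C ≥24 h. Filtration on glass fibre, scintillation counting, duplicates; IC50 by Hofstee analysis.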

[2] = target: T1, GABA-A receptor; anion channel (Mus musculus) (UniProt Q8BHJ7+P26048+Q8QZW7+P50571+Q9R0Y8+P22723+A2AMW3+P62812+Q9JLF1+P26049+P22933+Q9D6F4+P63080+P27681+P16305); assay: In vivo binding of [3H]flunitrazepam to GABA-A benzodiazepine receptor of mouse hippocampus after maximal Diazepam (10 mg/kg, 40 min); format: organism-based
Outline: (§1)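 Nonspecific in vivo binding. Diazepam 10 mg/kg was given to male Swiss mice 40 min before iv [3H]flunitrazepam (200 µCi/kg) and 60 min before decapitation. Cerebellum, cortex and hippocampus were homogenized in cold 50 mM Tris-HCl pH 7.4. Crude homogenate (12 mg wet tissue) was filtered on GF/B and counted, as pCi/mg wet tissue.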

[3] = target: T1, GABA-A receptor; anion channel (Mus musculus); assay: In vivo binding of [3H]flunitrazepam to GABA-A benzodiazepine receptor of mouse cerebellum after maximal Diazepam (10mg/kg, 40 min); format: organism-based; outline: as §1
[4] = target: T1, GABA-A receptor; anion channel (Mus musculus); assay: In vivo displacement of [3H]flunitrazepam to GABA-A benzodiazepine receptor of mouse hippocampus at 10 mg/kg, 10 min; format: organism-based; set-up: dose 10 mg/kg
Outline: (§2)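 Male Swiss mice received [3H]flunitrazepam 200 µCi/kg iv via tail vein. Test compound, 10 mg/kg suspended in Tween 80, was given 10 min later and 10 min before decapitation. Cerebellum, cortex and hippocampus were homogenized in cold 50 mM Tris-HCl pH 7.4. Crude homogenate (12 mg wet tissue) was filtered on GF/B and counted, as pCi/mg wet tissue.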

[5] = target: T1, GABA-A receptor; anion channel (Mus musculus); assay: In vivo binding of [3H]flunitrazepam to GABA-A benzodiazepine receptor of mouse cortex after maximal Diazepam (10 mg/kg, 40 min); format: organism-based; outline: as §1
[6] = target: T1, GABA-A receptor; anion channel (Mus musculus); assay: In vivo total binding of [3H]flunitrazepam (200uCi/kg, 20 min) to GABA-A benzodiazepine receptor of mouse cerebellum; format: organism-based
Outline: (§3)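 Male Swiss mice received [3H]flunitrazepam 200 µCi/kg in saline via tail vein, 20 min before decapitation. Cerebellum, cortex and hippocampus were dissected on ice and homogenized in ice-cold 50 mM Tris-HCl pH 7.4. Two 600-µL aliquots (12 mg wet tissue) were filtered on GF/B, washed twice and counted. Results given as pCi/mg wet tissue.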

[7] = target: T1, GABA-A receptor; anion channel (Mus musculus); assay: In vivo displacement of [3H]flunitrazepam to GABA-A benzodiazepine receptor of mouse cortex at 10 mg/kg, 10 min; format: organism-based; set-up: dose 10 mg/kg; outline: as §2
[8] = target: T1, GABA-A receptor; anion channel (Mus musculus); assay: In vivo displacement of [3H]flunitrazepam to GABA-A benzodiazepine receptor of mouse cerebellum at 10 mg/kg, 10 min; format: organism-based; set-up: dose 10 mg/kg; outline: as §2
[9] = target: GABA-A receptor; anion channel; assay: Displacement of [3H]beta-CCE from GABA-A benzodiazepine receptor of rat cerebral cortex membranes; format: cell membranes, Membrane
Outline: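 Rat cerebral cortex membranes, washed in 50 mM Tris-HCl pH 7.4, stored at −20 °C for at least 24 h. 60 µg protein incubated 60 min at 0 °C with 0.4 nM [3H]-β-CCE (final) and test compound from 5×10^-10 to 10^-5 M. Nonspecific binding was defined with 1 µM unlabeled β-CCE. Bound ligand collected by GF/B filtration and counted by scintillation. Duplicates; IC50 from Hofstee analysis.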

[10] = target: T1, GABA-A receptor; anion channel (Mus musculus); assay: In vivo total binding of [3H]flunitrazepam (200uCi/kg, 20 min) to GABA-A benzodiazepine receptor of mouse hippocampus; format: organism-based; outline: as §3
[11] = target: T1, GABA-A receptor; anion channel (Mus musculus); assay: In vivo total binding of [3H]flunitrazepam (200uCi/kg, 20 min) to GABA-A benzodiazepine receptor of mouse cortex; format: organism-based; outline: as §3

SMILES | IC50 [1] [µM] | IC50 [9] [µM] | other results
O=c1[nH]c2ccccc2c(=O)n2cc3nc4ccccc4c-3cc12 | 0.023 | 0.047 | Binding [2]: 25.6 pCi mg-1; Binding [3]: 24.1 pCi mg-1; Total binding [4]: 96.8 pCi mg-1; Binding [5]: 26.7 pCi mg-1; Total binding [6]: 71.2 pCi mg-1; Total binding [7]: 88 pCi mg-1; Total binding [8]: 78.8 pCi mg-1; Total binding [10]: 95.5 pCi mg-1; Total binding [11]: 85 pCi mg-1
O=C1Nc2ccccc2Cn2cc3nc4ccccc4c-3cc21 | 6 | 2 | 
CN1C(=O)CN=C(c2ccccc2F)c2cc([N+](=O)[O-])ccc21 [FLUNITRAZEPAM] | 0.003 | 0.008 | 
O=C1Nc2ccccc2C(=O)N2Cc3[nH]c4ccccc4c3CC12 (stereo unspecified) | > 100 | > 100 | 
O=C1Nc2ccccc2CN2Cc3[nH]c4ccccc4c3CC12 (stereo unspecified) | > 100 | > 100 | 
CCOC(=O)C1=CC2c3ccccc3NC2C=N1 (stereo unspecified) | 0.0025 | 0.006 | 
